Reference: ChEMBL document CHEMBL4304816, “A Novel Biphenyl-based Chemotype of Retinoid X Receptor Ligands Enables Subtype and Heterodimer Preferences” (ACS Med Chem Lett, 2019)
pEC50: −log10 of the molar value. Values after ≈ are worked out from the molar mass of the structure shown. One block for each compound: values may come before it. Active and inactive are the calls of the source. The calls are words filed in the database; no cut-off is given here.

Tests used:
[1] = Agonist activity at full-length human RXR/LXR expressed in HEK293T cells at 1 uM after 14 to 16 hrs by dual-glo luciferase reporter gene assay relative to untreated control; type: cell-based; conditions: HEK-293T, read-out: Activity
In short: (§1)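 RXR:LXR or RXR:PPARγ heterodimer reporter assay with test compound alone. Activation expressed relative to 0.1% DMSO vehicle. Three independent experiments, each in duplicate; mean reported.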

Homo sapiens [2] = species: Homo sapiens; assay: Agonist activity at full-length human RXR/PPARgamma expressed in HEK293T cells at 1 uM after 14 to 16 hrs by dual-glo luciferase reporter gene assay relative to untreated control; type: cell-based; in short: as §1
Homo sapiens [3] = species: Homo sapiens; assay: Agonist activity at full-length human PPARgamma/RXR expressed in HEK293T cells at 25 uM after 14 to 16 hrs by dual-glo luciferase reporter gene assay relative to untreated control; type: cell-based
In short: (§2)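 RXR:PPARγ heterodimer reporter assay in HEK293T cells with test compound alone. Mean relative activation is taken versus 0.1% DMSO, from three independent experiments each run in duplicate.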

[4] = Agonist activity at full-length human RXR/LXR expressed in HEK293T cells at 25 uM after 14 to 16 hrs by dual-glo luciferase reporter gene assay relative to untreated control; type: cell-based; conditions: HEK-293T, read-out: Activity; in short: as §1
[5] = Agonist activity at full-length human RXR/LXR expressed in HEK293T cells at 25 uM after 14 to 16 hrs in presence of 1 uM T0901317 by dual-glo luciferase reporter gene assay relative to T0901317; type: cell-based; conditions: HEK-293T, read-out: Activity
In short: (§3)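 Synergy format: the test compound was co-applied with the partner-receptor reference agonist at 1 μM, either T0901317 (RXR:LXR) or rosiglitazone (RXR:PPARγ). Relative synergistic activation was derived from three independent experiments, each in duplicate; mean reported.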

[6] = target: T1, Retinoic acid receptor RXR-gamma (Homo sapiens) (UniProt P48443); assay: Agonist activity at Gal4-LBD fused RXRgamma (unknown origin) expressed in HEK293T cells at 30 uM after 14 to 16 hrs by dual-Glo luciferase assay; type: cell-based
T1 sequence (whole entry): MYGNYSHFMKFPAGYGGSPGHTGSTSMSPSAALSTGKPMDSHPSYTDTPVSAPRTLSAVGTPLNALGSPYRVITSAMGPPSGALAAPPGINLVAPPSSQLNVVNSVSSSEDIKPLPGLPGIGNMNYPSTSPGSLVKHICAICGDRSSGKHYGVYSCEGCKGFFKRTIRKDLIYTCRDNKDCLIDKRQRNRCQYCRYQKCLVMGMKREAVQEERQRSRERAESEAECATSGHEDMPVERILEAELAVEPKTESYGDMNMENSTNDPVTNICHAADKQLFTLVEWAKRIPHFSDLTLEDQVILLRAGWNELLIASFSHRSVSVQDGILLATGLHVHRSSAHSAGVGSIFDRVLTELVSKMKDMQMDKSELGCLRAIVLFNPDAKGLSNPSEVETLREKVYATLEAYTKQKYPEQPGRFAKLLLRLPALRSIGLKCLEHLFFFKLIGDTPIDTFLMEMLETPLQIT

[7] = target: T2, Retinoic acid receptor RXR-alpha (Homo sapiens, UniProt P19793); assay: Agonist activity at Gal4-LBD fused RXRalpha (unknown origin) expressed in HEK293T cells after 14 to 16 hrs by dual-Glo luciferase assay; type: cell-based
T2 sequence (P19793 whole entry): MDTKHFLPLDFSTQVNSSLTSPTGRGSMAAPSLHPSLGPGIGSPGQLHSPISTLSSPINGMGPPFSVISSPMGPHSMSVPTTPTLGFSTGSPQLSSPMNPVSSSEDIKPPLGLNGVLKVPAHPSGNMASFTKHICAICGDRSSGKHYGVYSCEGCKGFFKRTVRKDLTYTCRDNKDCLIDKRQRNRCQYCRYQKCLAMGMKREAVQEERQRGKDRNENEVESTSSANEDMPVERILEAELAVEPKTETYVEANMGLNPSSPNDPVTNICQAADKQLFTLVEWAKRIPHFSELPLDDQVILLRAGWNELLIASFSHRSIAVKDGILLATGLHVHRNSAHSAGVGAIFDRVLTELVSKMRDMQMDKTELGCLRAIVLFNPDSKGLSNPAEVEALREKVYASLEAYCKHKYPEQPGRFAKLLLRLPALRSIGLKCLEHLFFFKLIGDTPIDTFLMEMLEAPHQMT
In short: (§4)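 Gal4-hybrid RXRα/β/γ reporter gene assays in HEK293T cells. Fold activation is the maximal fold activation versus 0.1% DMSO.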

[8] = target: T3, Retinoic acid receptor RXR-beta (Homo sapiens, UniProt P28702); assay: Agonist activity at Gal4-LBD fused RXRbeta (unknown origin) expressed in HEK293T cells after 14 to 16 hrs by dual-Glo luciferase assay; type: cell-based; in short: as §4
T3 sequence (P28702 whole entry): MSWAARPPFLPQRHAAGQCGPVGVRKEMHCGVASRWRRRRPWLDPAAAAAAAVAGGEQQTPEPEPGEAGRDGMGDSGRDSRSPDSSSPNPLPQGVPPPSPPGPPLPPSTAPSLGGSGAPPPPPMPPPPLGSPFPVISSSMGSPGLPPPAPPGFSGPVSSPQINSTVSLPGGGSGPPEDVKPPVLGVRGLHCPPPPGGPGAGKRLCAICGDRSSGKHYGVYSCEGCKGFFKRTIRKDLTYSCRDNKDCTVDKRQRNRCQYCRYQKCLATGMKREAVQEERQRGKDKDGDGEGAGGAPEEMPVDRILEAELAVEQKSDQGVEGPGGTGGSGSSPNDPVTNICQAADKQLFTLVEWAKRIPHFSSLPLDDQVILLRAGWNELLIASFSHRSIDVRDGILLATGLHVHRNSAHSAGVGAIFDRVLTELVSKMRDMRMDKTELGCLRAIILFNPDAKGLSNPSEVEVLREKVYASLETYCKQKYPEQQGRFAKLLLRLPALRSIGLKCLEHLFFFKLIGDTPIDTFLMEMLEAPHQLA

[9] = Agonist activity at full-length human RXR/LXR expressed in HEK293T cells at 5 uM after 14 to 16 hrs by dual-glo luciferase reporter gene assay relative to untreated control; type: cell-based; conditions: HEK-293T, read-out: Activity; in short: as §1
[10] = target: T4, Retinoic acid receptor RXR-alpha (Homo sapiens) (UniProt P19793); assay: Agonist activity at Gal4-LBD fused RXRalpha (unknown origin) expressed in HEK293T cells at 0.1 to 3 uM after 14 to 16 hrs in presence of RXR antagonist HX531 by dual-Glo luciferase reporter gene assay; type: cell-based
T4 sequence (whole entry): T2 sequence (P19793 whole entry)

[11] = target: T1, Retinoic acid receptor RXR-gamma (Homo sapiens); assay: Agonist activity at Gal4-LBD fused RXRgamma (unknown origin) expressed in HEK293T cells at 0.1 to 3 uM after 14 to 16 hrs in presence of RXR antagonist HX531 by dual-Glo luciferase reporter gene assay; type: cell-based
Homo sapiens [12] = species: Homo sapiens; assay: Agonist activity at full-length human PPARgamma/RXR expressed in HEK293T cells at 5 uM after 14 to 16 hrs by dual-glo luciferase reporter gene assay relative to untreated control; type: cell-based; in short: as §1
[13] = target: T5, Retinoic acid receptor RXR-gamma (Homo sapiens, UniProt P48443); assay: Agonist activity at Gal4-LBD fused RXRgamma (unknown origin) expressed in HEK293T cells after 14 to 16 hrs by dual-Glo luciferase assay; type: cell-based; in short: as §4
T5 sequence (P48443 whole entry): T1 sequence (whole entry)

[14] = target: T6, Retinoic acid receptor RXR-beta (Homo sapiens) (UniProt P28702); assay: Agonist activity at Gal4-LBD fused RXRbeta (unknown origin) expressed in HEK293T cells at 0.1 to 3 uM after 14 to 16 hrs in presence of RXR antagonist HX531 by dual-Glo luciferase reporter gene assay; type: cell-based
T6 sequence (whole entry): T3 sequence (P28702 whole entry)

[15] = Agonist activity at full-length human RXR/LXR expressed in HEK293T cells at 5 uM after 14 to 16 hrs in presence of 1 uM T0901317 by dual-glo luciferase reporter gene assay relative to T0901317; type: cell-based; conditions: HEK-293T, read-out: Activity; in short: as §3
Homo sapiens [16] = species: Homo sapiens; assay: Agonist activity at full-length human PPARgamma/RXR expressed in HEK293T cells at 5 uM after 14 to 16 hrs in presence of 1 uM rosiglitazone by dual-glo luciferase reporter gene assay relative to rosiglitazone; type: cell-based; in short: as §3
Homo sapiens [17] = species: Homo sapiens; assay: Agonist activity at full-length human PPARgamma/RXR expressed in HEK293T cells at 0.3 uM after 14 to 16 hrs in presence of 1 uM rosiglitazone by dual-glo luciferase reporter gene assay relative to rosiglitazone; type: cell-based
In short: (§5)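 RXR:PPARγ heterodimer reporter assay run with reference PPARγ agonist rosiglitazone (1 μM) co-applied. Read-out is mean relative synergistic activation, from three independent experiments each run in duplicate.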

Homo sapiens [18] = species: Homo sapiens; assay: Agonist activity at full-length human PPARgamma/RXR expressed in HEK293T cells at 0.3 uM after 14 to 16 hrs by dual-glo luciferase reporter gene assay relative to untreated control; type: cell-based; in short: as §2
[19] = Agonist activity at full-length human RXR/LXR expressed in HEK293T cells at 0.3 uM after 14 to 16 hrs in presence of 1 uM T0901317 by dual-glo luciferase reporter gene assay relative to T0901317; type: cell-based; conditions: HEK-293T, read-out: Activity; in short: as §3
[20] = Agonist activity at full-length human RXR/LXR expressed in HEK293T cells at 0.3 uM after 14 to 16 hrs by dual-glo luciferase reporter gene assay relative to untreated control; type: cell-based; conditions: HEK-293T, read-out: Activity; in short: as §1
[21] = Solubility of compound at 3 mg after 24 hrs by HPLC analysis; type: physicochemical
[22] = Agonist activity at full-length human RXR/LXR expressed in HEK293T cells at 10 uM after 14 to 16 hrs by dual-glo luciferase reporter gene assay relative to untreated control; type: cell-based; conditions: HEK-293T, read-out: Activity; in short: as §1
[23] = Metabolic stability in Wistar rat liver microsomes at 10 uM preincubated for 5 mins followed by microsomes addition in presence of NADPH measured up to 60 mins by HPLC analysis; type: ADME, Microsome; conditions: 1 h
[24] = Agonist activity at full-length human RXR/LXR expressed in HEK293T cells at 10 uM after 14 to 16 hrs in presence of 1 uM T0901317 by dual-glo luciferase reporter gene assay relative to T0901317; type: cell-based; conditions: HEK-293T, read-out: Activity; in short: as §3
Homo sapiens [25] = species: Homo sapiens; assay: Agonist activity at full-length human PPARgamma/RXR expressed in HEK293T cells at 10 uM after 14 to 16 hrs by dual-glo luciferase reporter gene assay relative to untreated control; type: cell-based; in short: as §2
Homo sapiens [26] = species: Homo sapiens; assay: Agonist activity at full-length human PPARgamma/RXR expressed in HEK293T cells at 10 uM after 14 to 16 hrs in presence of 1 uM rosiglitazone by dual-glo luciferase reporter gene assay relative to rosiglitazone; type: cell-based; in short: as §5

Activity [6]: inactive | pEC50 [7]: 4.81 | pEC50 [8]: 4.88
SMILES: O=C(O)c1cccc(-c2cc(Cl)cc(Cl)c2)c1
Activity (Homo sapiens [3]): 82% | activity at 25 µM [4]: 67% | activity at 25 µM [5]: 42%

solubility at 24 h [21]: 0.3 µg/mL (≈ 0.861 µM)
SMILES: C=C(c1ccc(C(=O)O)cc1)c1cc2c(cc1C)C(C)(C)CCC2(C)C [BEXAROTENE]
Activity (Homo sapiens [17]): 423% | Activity (Homo sapiens [18]): 330% | activity at 0.3 µM [19]: 665% | activity at 0.3 µM [20]: 200%

Stability [23]: Stable | Activity [10]: inactive | Activity [11]: inactive | pEC50 [13]: 6.66 | pEC50 [7]: 7.10 | Activity [14]: inactive | pEC50 [8]: 6.82 | solubility at 24 h [21]: 1.15 µg/mL (≈ 3.3 µM)
SMILES: O=C(O)Cc1ccc(-c2cc(C(F)(F)F)cc(C(F)(F)F)c2)cc1
activity at 10 µM [22]: 132% | activity at 10 µM [24]: 127% | Activity (Homo sapiens [25]): 267% | Activity (Homo sapiens [26]): 154%

Second part, the compound before the results:

SMILES: O=S(=O)(c1ccccc1)N(CC(F)(F)F)c1ccc(C(O)(C(F)(F)F)C(F)(F)F)cc1 [T091317]
activity at 1 µM [1]: 380%

SMILES: CN(CCOc1ccc(CC2SC(=O)NC2=O)cc1)c1ccccn1 (stereo not given)
Activity (Homo sapiens [2]): 224%

SMILES: CC(C)(C)c1cc(-c2ccc(CC(=O)O)cc2)cc(C(C)(C)C)c1
activity at 5 µM [9]: 89% | Activity [10]: inactive | Activity [11]: inactive | Activity (Homo sapiens [12]): 173% | pEC50 [13]: 5.48 | pEC50 [7]: 6.33 | Activity [14]: inactive | activity at 5 µM [15]: 82% | pEC50 [8]: 6.10 | Activity (Homo sapiens [16]): 108%
